This is one part of a sample in which hits are shown more often than they occur.
VLA-4 inh: inhibition in a human VLA-4 binding assay | P13612 | VLA-4 expressing cells, ligand binding flow cytometry | inhibition, % (about 7 µM as worked out from the volumes in the protocol) | 330,000 compounds, 0.2% hits; in the data active = inhibition above about 50%
Target sequence (P13612 whole entry, looked up): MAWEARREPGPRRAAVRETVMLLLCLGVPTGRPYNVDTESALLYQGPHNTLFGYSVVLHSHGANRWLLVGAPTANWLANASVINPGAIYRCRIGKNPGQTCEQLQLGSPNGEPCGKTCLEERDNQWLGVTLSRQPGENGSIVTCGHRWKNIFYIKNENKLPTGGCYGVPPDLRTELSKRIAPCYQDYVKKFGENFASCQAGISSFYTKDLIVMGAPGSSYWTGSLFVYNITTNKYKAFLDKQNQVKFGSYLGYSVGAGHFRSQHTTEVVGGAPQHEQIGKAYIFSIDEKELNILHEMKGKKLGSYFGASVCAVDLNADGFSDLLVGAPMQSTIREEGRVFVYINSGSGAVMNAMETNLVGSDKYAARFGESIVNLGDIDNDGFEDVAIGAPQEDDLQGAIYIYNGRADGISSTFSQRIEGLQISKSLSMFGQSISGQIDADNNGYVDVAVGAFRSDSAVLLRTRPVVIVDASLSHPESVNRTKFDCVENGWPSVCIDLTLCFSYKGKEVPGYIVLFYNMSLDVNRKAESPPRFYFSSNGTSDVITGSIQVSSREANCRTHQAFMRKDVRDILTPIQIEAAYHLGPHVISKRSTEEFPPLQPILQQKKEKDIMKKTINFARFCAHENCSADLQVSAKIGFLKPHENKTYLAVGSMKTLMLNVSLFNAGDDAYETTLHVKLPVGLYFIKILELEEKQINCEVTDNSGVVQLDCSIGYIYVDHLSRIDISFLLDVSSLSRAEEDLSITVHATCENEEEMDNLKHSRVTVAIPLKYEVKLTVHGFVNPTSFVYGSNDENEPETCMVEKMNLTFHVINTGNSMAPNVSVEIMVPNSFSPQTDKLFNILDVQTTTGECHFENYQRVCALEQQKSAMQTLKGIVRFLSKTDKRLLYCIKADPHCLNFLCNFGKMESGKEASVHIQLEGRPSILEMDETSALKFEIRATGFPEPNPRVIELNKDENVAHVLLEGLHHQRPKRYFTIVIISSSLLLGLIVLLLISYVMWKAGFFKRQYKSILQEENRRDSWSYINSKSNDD
CHOP inhibitor: inhibitors of CHOP induction in ER stress response; CHO-K1 CHOP-promoter luciferase, tunicamycin-induced, 15-18 h; inhibition, % at 10 µM; 220,000 compounds, 3.8% hits;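 active = compounds that reduced the stress-induced luciferase reporter signal by more than about 70% of percent inhibition, limit read from the data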
B2AR ag: human beta-2 adrenergic receptor agonism by FAP. P07550. Am2.2-beta2AR cells, FAP receptor internalization, flow cytometry. response, % (no concentration beside the values). 340,000 compounds, 0.43% hits. AID 504454;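 active = response above a set limit, near 3 SD of response in nonfluorescent compounds, cut at about 42% in these data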
UPR CHOP act: activators of apoptotic arm of unfolded protein response (CHOP); 330,000 compounds, 0.34% hits; CHO-CHOP luciferase reporter, UPR activation, luminescence; percent of tunicamycin response over DMSO baseline; activation, % at 10 µM;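 active = at 10 µM dose, activation of 40% or more, normalized to positive control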
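Evaluation: % reporter activation, DMSO baseline versus tunicamycin full activation; System: CHO-CHOP luciferase reporter cell line; Input: 500 cells/well; Incubation: 6 h compound treatment, 37 °C; Measured by: Steady-Glo luciferase luminescence; Dosing: one dose, 10 µM in 0.5% DMSO; Buffer or medium: F12 medium, 10% FBS; Benchmarks: positive tunicamycin 10 µg/mL, negative DMSO alone.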
UPR XBP1 act: adaptive UPR (XBP1) activation. CHO-XBP1 luciferase reporter, IRE1-XBP1 UPR activation, luminescence; percent of tunicamycin response, DMSO as zero. 330,000 compounds, 0.33% hits. activation, % at 20 µM;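 active = versus positive control, 20 µM dose yields 30% or more activation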
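Material: CHO cell line with stable XBP1 luciferase reporter; buffer or medium: F12 medium containing 10% fetal bovine serum; compound: single point, 20 µM final compound, 1% DMSO; incubation: 6 h treatment, 37 °C; measured by: glow luminescence from Steady-Glo reagent; evaluation: activation, % of tunicamycin; control set: tunicamycin high, DMSO low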
Beta2AR ag CP1: human beta-2 adrenergic receptor agonism, cherry pick. percent response (surface receptor), % at 10 µM. Am2.2-beta2AR cells, FAP surface receptor, flow cytometry; hits give low values. 1,100 compounds, 25% hits. shares compounds with B2AR ag;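 active = surface receptor percent response at or below 58%, roughly 3 SD from nonfluorescent compounds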
FAP fluor counter: fluorescence artifact in beta-2AR agonist FAP counterscreen; calls only at 10 µM; AID 588765; shares compounds with B2AR ag; 1,100 tested, under 10 active; Am2.2 cells, FAP fluorogen flow cytometry; hits give low values;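 active = percent response below a set limit in fluorescence channel 1 and below 50% in channel 8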
Large screens that a line does not name were inactive (follow-up assays come after a bar, where shown).

O=C(O)C(Cc1ccccc1)N=C(NS(=O)(=O)c1ccccc1)c1ccccc1 (stereo not drawn)	none (no result: CHOP inhibitor)
CC1CCCCN1C(=O)COC(=O)c1cc([N+](=O)[O-])ccc1N1CCOCC1 (stereo not drawn)	none (no result: CHOP inhibitor)
Cn1cc(Cl)c(C(=O)OCC(=O)c2ccccc2)n1	none (no result: CHOP inhibitor)
Cc1sc(NC(=O)C2=COCCO2)nc1-c1ccc(Cl)cc1	none (no result: CHOP inhibitor)
CCN(CCNCC(O)COc1ccccc1C(C)C)c1cccc(C)c1 (stereo not drawn)	B2AR ag 45.2 (no result: CHOP inhibitor) | Beta2AR ag CP1 inactive | FAP fluor counter inactive
COc1cc(/C=C2/C(=O)NN(c3cccc(F)c3)C2=O)ccc1OC(=O)c1ccco1	B2AR ag 47 | Beta2AR ag CP1 inactive | FAP fluor counter inactive
CC1CCN(C(=O)COC(=O)c2ccccc2C(=O)c2ccccc2)CC1	none (no result: CHOP inhibitor) | Beta2AR ag CP1 inactive | FAP fluor counter inactive
O=C(OCc1cccc(C(F)(F)F)c1)c1cc(S(=O)(=O)N2CCOCC2)ccc1F	B2AR ag 56 (no result: CHOP inhibitor) | Beta2AR ag CP1 inactive | FAP fluor counter inactive
CCC1CCCCN1CCCNC(=O)c1ccc(CS(=O)(=O)c2ccc(Br)cc2)o1 (stereo not drawn)	none (no result: CHOP inhibitor)
COc1ccccc1N1C(=O)C2CC(C)=C(C)CC2C1=O (stereo not drawn)	none
CCOC(=O)c1ccc(NC(=S)Nc2cccc(N)n2)cc1	none
Cc1ccccc1C(=O)c1cccn1CC(=O)NCc1cccc(Cl)c1	none (no result: CHOP inhibitor)
CCc1nn(CC(=O)NCCCN2CCN(CC)CC2)c(=O)c2cc3occc3n12	none (no result: CHOP inhibitor)
CC(C)C[C@H]1CN=C(Nc2ccccc2)N1CC1CCCCCC1	none (no result: CHOP inhibitor)
Fc1ccc(OCc2nc(-c3ccncc3)n[nH]2)cc1	none
O=Cc1ccc(N2CCCC2)c([N+](=O)[O-])c1	none
CC(C)C(=O)Nc1ccc2c(c1)C(=O)N(CCC(=O)O)C2=O	B2AR ag 43 | Beta2AR ag CP1 inactive | FAP fluor counter inactive
CN(c1ccccc1)S(=O)(=O)c1ccc(C(=O)NNC(=O)c2ccccc2F)cc1	none (no result: CHOP inhibitor)
CNCc1ccccc1Sc1cccc(O)c1	none
COc1ccccc1-n1c(SCC(N)=O)nc2sc3c(c2c1=O)CCC3	none
Cc1cc(S(=O)(=O)N2CCOCC2)ccc1OCC(=O)Nc1ccccc1F	none (no result: CHOP inhibitor) | Beta2AR ag CP1 inactive | FAP fluor counter inactive
O=C(NCc1cc(C(F)(F)F)cc(C(F)(F)F)c1)C1CC(c2ccccc2C(F)(F)F)=NO1 (stereo not drawn)	none (no result: VLA-4 inh, CHOP inhibitor, B2AR ag)
Nc1c(Cl)cnn(-c2ccccc2)c1=O	none (no result: CHOP inhibitor) | Beta2AR ag CP1 inactive | FAP fluor counter inactive
CC(=O)Nc1ccc(S(=O)(=O)N2CCCCC2c2cccnc2)cc1 (stereo not drawn)	none | Beta2AR ag CP1 20.5 | FAP fluor counter inactive
Cc1ccccc1OCc1nc(-c2ccc(NC(=O)c3ccco3)cc2)no1	none | Beta2AR ag CP1 inactive | FAP fluor counter inactive
COc1cc2c(cc1OC)CN(C(=O)CCNS(=O)(=O)c1ccccc1F)CC2	none (no result: CHOP inhibitor)
CCOC(=O)c1ccc(Oc2c(C)oc3cc(OS(C)(=O)=O)ccc3c2=O)cc1	none
Cc1ccc(Sc2ncccc2COC(=O)Nc2c(C)cccc2C)cc1	B2AR ag 63.1 | Beta2AR ag CP1 inactive | FAP fluor counter inactive
Cc1ccc(Nc2cc(C)c3c(O)cccc3n2)cc1C	none
COc1ccc(OC)c(S(=O)(=O)N(C)CC(=O)N2CCN(c3ccccc3F)CC2)c1	none | Beta2AR ag CP1 inactive | FAP fluor counter inactive
CN(C)C(CNC(=O)CCNS(=O)(=O)c1ccccc1C(F)(F)F)c1ccccc1 (stereo not drawn)	none (no result: CHOP inhibitor)
CCCc1ccc(OCc2nc(-c3ccc(NC(=O)c4ccco4)cc3)no2)cc1	none | Beta2AR ag CP1 42 | FAP fluor counter inactive
COc1ccc(-c2nc(CSCC(=O)N3CCc4ccccc4C3)c(C)o2)cc1OC	none
Cc1ccccc1NC(=O)COc1ccc(S(=O)(=O)N2CCCC2)cc1C	none (no result: CHOP inhibitor) | Beta2AR ag CP1 inactive | FAP fluor counter inactive
CCN(CC)S(=O)(=O)c1cccc(NC(=O)CN2C(=O)NC3(CCOc4ccccc43)C2=O)c1 (stereo not drawn)	none (no result: VLA-4 inh, CHOP inhibitor)
O=C(Nc1ccc(N2CCCC2)cc1)c1cc(Cl)ccc1Cl	B2AR ag 73 (no result: CHOP inhibitor) | Beta2AR ag CP1 inactive | FAP fluor counter inactive
CCc1ccc(C(=O)N2CCN(c3ccc(NC(=O)c4ccco4)cc3)CC2)cc1	none (no result: CHOP inhibitor) | Beta2AR ag CP1 inactive | FAP fluor counter inactive
CCOC(=O)C1CCN(C(=O)COC(=O)c2ccccc2C(=O)c2ccc(Cl)cc2)CC1	none (no result: CHOP inhibitor) | Beta2AR ag CP1 inactive | FAP fluor counter inactive
COC(=O)COc1ccc(S(=O)(=O)NC2CCCCCC2)cc1	none
CC(Oc1ccc(Cl)cc1Cl)c1nc(-c2ccc(NC(=O)c3ccco3)cc2)no1 (stereo not drawn)	B2AR ag 66 | Beta2AR ag CP1 inactive | FAP fluor counter inactive
Cc1ccc(S(=O)(=O)c2cn(C)c3cc(N4CCOCC4)c(F)cc3c2=O)cc1	none (no result: CHOP inhibitor)
O=C(c1ccccc1)c1nn(-c2ccccc2)c(=O)cc1C(F)(F)F	none
Cc1ccc(-n2c(C)nc3c(cnn3-c3ccc(F)cc3)c2=O)cc1C	none
C=CC[C@H](CC(=O)N(CCO)Cc1ccccc1)C(=O)NC[C@H](OC(=O)[C@@H](CC=C)Cc1ccc(F)cc1)c1ccccc1	none (no result: CHOP inhibitor)
O=C(CN1C(=O)NC2(CCc3ccccc32)C1=O)c1c[nH]c2ccccc12 (stereo not drawn)	none (no result: CHOP inhibitor)
O=C(NCC(c1cccs1)N1CCOCC1)c1ccccc1NS(=O)(=O)c1ccc(Cl)c([N+](=O)[O-])c1 (stereo not drawn)	B2AR ag 63.3 | Beta2AR ag CP1 inactive | FAP fluor counter inactive
COc1ccc(NC(=O)Cn2c(=O)oc3ccccc32)cc1	none
O=C(CCN1C(=O)C2CC=CCC2C1=O)Nc1cc(C(F)(F)F)ccc1N1CCCC1 (stereo not drawn)	none (no result: CHOP inhibitor)
O=C(CN1CCSC1=O)N1CCN(S(=O)(=O)c2ccccc2)CC1	none (no result: CHOP inhibitor)
Cc1cc(C)n2c(Br)c(CSc3nc4ccccc4s3)nc2n1	B2AR ag 47 | Beta2AR ag CP1 inactive | FAP fluor counter inactive
COc1cccc(N2CCN(C(=O)CC(C)(C)CC3=NS(=O)(=O)c4ccccc4N3)CC2)c1	none (no result: CHOP inhibitor)
Cn1cccc1Cc1nnc(SCC(=O)NCC2CCCO2)n1C (stereo not drawn)	none
CCOc1ccc(C2=NNC(c3cccs3)=Nc3ccc(OCC)cc32)cc1	none (no result: B2AR ag)
CCOC(=O)C1CCCN(S(=O)(=O)c2ccc(Br)s2)C1 (stereo not drawn)	none

Assay outcomes: PubChem, several laboratories
